This passage reports IC50 results from ChEMBL document CHEMBL1148942, “Cucurbitane triterpenoids from Leucopaxillus gentianeus” (J Nat Prod, 2004).

SMILES strings stand for the structures.

Holding throughout (assay type): functional, cell-based
The subject of assay [1] is HepG2. Description: Cytotoxicity against human HepG2 cells after 24 hrs by MTT assay. The note with it: HepG2, 24 h. The method in brief: (§1)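 ATCC cells kept adherent at 37 °C, 5% CO2 (A549: F12K + 10% FBS; HepG2, MCF-7: MEM + 1 mM pyruvate + 10% FBS; CAKI 1: McCoy's + 10% FBS). Seeded and grown 24 h, then exposed 24 h to compounds in FBS-free medium (final DMSO 0.25%). PBS wash, MTT 0.5 mg/mL in phenol-red-free MEM for 3 h at 37 °C, formazan dissolved in DMSO, read at A540. Two experiments in triplicate; IC50 derived.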
In general terms: Formazan colour is commonly taken as a measure of viable cells.

Assay [2] has as its system CAKI-1. Description: Cytotoxicity against human Caki1 cells after 24 hrs by MTT assay. Particulars: CAKI-1, 24 h. A digest of the protocol:
as §1

Assay [3] deals with A549. In words: Cytotoxicity against human A549 cells after 24 hrs by MTT assay. Particulars: A549, 24 h. The method in brief: as §1
The subject of assay [4] is MCF7. In words: Cytotoxicity against human MCF7 cells after 24 hrs by MTT assay. Particulars: MCF7, 24 h. The method in brief: as §1

Take `CC(=O)OC(C)(C)/C=C/C(=O)[C@](C)(O)[C@H]1[C@H](O)C[C@@]2(C)[C@@H]3CC=C4[C@H](C[C@H](O)C(=O)C4(C)C)[C@]3(C)C(=O)C[C@]12C` [CUCURBITACIN B]: the IC50 (in general, the concentration that inhibits the measured activity by half) in assay [1] was 0.76 µM; in assay [2], 7.1 µM; in assay [3], 46.6 µM; in assay [4] it was 0.78 µM.

For `CC(=O)O[C@H](C[C@@H](OC(C)=O)C(C)(C)O)[C@@H](C)[C@H]1CC[C@@]2(C)[C@@H]3CC=C4[C@@H](CCC(=O)C4(C)C)[C@]3(C)CC[C@]12CO` [LEUCOPAXILLONE A], the IC50 is 96.7 µM in assay [1], 108 µM in assay [2], more than 300 µM in assay [3] and 7.94 µM in assay [4].

With `CC(=O)O[C@H](C[C@@H](OC(C)=O)C(C)(C)O)[C@@H](C)[C@H]1CC[C@@]2(C)[C@@H]3CC=C4[C@@H](CCC(=O)C4(C)C)[C@]3(C)[C@]3(O)C[C@]12CO3` [LEUCOPAXILLONE B], the IC50 came to 86.9 µM in assay [1], 30.3 µM in assay [2], 155 µM in assay [3] and 86.9 µM in assay [4].
